Among the data in ChEMBL document CHEMBL1139436, “Quantitative structure-activity relationship of sesquiterpene lactones as inhibitors of the transcription factor NF-kappaB” (J Med Chem, 2004) are IC100 and pIC100 values, retold here.

Molecules are shown by their SMILES.

T1 sequence (P19838 whole entry, looked up): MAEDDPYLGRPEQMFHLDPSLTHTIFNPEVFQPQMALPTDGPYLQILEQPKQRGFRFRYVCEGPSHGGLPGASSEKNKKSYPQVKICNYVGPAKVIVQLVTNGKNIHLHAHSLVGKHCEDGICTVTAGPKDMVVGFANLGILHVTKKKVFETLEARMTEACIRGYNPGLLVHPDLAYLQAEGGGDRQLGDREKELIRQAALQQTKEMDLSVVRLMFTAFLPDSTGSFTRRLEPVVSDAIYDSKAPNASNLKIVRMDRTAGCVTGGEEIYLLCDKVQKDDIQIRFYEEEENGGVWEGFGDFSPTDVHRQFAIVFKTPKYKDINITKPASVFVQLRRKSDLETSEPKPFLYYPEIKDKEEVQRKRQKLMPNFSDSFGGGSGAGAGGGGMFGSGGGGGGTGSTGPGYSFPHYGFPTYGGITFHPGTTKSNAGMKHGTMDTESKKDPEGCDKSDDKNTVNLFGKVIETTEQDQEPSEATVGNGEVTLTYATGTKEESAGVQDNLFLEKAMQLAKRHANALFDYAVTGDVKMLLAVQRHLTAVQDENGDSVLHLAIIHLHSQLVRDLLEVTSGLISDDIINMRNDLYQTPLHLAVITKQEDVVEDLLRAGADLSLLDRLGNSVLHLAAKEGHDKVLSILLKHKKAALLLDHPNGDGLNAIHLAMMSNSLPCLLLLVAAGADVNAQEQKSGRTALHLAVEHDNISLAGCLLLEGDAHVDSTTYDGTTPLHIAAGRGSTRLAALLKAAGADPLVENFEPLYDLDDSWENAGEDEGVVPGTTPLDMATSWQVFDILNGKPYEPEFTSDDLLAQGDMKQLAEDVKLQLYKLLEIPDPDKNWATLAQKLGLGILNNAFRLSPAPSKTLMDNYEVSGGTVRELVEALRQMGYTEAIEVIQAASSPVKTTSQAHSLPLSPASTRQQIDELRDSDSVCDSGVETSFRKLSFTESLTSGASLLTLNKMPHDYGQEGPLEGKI
T1 sequence (Q00653 whole entry, looked up): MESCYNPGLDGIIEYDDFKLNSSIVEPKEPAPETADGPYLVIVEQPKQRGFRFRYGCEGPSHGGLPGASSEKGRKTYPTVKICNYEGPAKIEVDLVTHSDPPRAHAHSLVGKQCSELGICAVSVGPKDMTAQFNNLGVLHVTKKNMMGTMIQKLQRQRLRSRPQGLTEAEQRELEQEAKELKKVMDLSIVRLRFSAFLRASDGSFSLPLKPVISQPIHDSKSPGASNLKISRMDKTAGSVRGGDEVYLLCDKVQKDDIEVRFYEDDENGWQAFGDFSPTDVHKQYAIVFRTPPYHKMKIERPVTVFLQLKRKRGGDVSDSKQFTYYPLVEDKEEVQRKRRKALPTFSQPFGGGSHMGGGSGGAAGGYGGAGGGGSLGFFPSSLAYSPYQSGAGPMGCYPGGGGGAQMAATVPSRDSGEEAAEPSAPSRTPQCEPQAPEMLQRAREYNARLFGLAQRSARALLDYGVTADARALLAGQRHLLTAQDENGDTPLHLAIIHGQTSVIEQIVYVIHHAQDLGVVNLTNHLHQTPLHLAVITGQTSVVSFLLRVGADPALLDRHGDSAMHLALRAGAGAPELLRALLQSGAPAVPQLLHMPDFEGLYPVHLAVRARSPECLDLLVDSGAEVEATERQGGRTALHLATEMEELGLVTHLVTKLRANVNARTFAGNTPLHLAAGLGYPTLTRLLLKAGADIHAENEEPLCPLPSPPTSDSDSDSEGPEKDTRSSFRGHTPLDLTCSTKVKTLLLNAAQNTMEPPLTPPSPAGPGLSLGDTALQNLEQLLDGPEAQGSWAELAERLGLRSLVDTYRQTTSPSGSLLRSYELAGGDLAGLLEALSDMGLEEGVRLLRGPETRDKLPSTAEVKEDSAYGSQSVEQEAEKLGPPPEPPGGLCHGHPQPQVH
T1 sequence (Q04206 whole entry, looked up): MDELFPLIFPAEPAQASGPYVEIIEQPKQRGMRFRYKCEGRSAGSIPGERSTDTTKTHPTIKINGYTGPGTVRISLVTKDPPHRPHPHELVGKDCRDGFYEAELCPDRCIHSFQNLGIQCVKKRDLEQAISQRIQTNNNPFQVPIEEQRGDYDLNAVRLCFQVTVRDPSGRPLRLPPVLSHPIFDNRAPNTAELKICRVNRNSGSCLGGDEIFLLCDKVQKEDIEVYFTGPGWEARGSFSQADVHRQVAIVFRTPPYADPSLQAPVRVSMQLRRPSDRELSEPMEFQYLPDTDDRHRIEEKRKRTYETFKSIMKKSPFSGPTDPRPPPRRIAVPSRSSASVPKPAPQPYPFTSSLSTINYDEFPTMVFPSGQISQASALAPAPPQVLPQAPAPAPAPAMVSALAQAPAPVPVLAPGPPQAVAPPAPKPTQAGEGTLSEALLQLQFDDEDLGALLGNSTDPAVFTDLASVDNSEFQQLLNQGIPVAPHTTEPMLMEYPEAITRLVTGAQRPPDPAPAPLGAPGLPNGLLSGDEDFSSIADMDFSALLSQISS

In one test the target is T1, Nuclear factor NF-kappa-B complex (Homo sapiens) (UniProt Q00653+P19838+Q04206). As to the kind of experiment: (§1) Concentration required for complete inhibition of Nuclear factor kappa B DNA binding. The test is classed as protein-complex assay. In short, it runs like this:
(§2)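 Jurkat T cells (RPMI 1640, 10% FCS, penicillin/streptomycin) pretreated 1 h with sesquiterpene lactone, first at 10, 20, 50, 100 μM, then 1–5 μM or 200–300 μM as needed. Stimulated 1 h with 200 U/mL TNF-α. Total extracts (Totex high-salt buffer) analysed by EMSA with ³²P-labeled NF-κB oligonucleotide, 25 min at room temperature. IC100 is the lowest tested level fully blocking binding; intermediate values assigned the higher level. Each experiment reproduced at least once.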
The compound `C=C1C(=O)O[C@@H]2[C@H]3C(CO)=CC(=O)C3=C(C)CC[C@@H]12` registered an IC100 of 50 µM.

The compound `C=C1C(=O)C[C@H]2C(=C)C(=O)O[C@@H]2/C=C(/COC(=O)CC(C)C)CC[C@H]1OC` yielded an IC100 of 12.5 µM.

Consider `C=C1C(=O)O[C@@H]2/C=C(/C)[C@H](OC(C)=O)C/C=C(/C)CC[C@@H]12`, for which the IC100 amounted to 50 µM.

Consider `C=C1C(=O)O[C@H]2/C=C(\C)[C@@H](O)CC/C(C)=C/C[C@H]12`, for which the IC100 is 200 µM.

In turn, `C=C1C(=O)O[C@H]2C/C(CO)=C\CC/C(COC(=O)C(C)C(C)O)=C\C[C@H]12` (stereo partly specified) gave an IC100 of 50 µM.

In the case of `C=C1C(=O)O[C@@H]2[C@H]3C(C)=CC[C@H]3[C@](C)(O)C[C@H](OC(C)=O)[C@@H]12`, the IC100 was 20 µM.

Regarding `C=C(C)C(=O)O[C@@H]1C[C@@](C)(O)[C@@H]2C(=O)C=C(C)[C@@H]2[C@H]2OC(=O)C(=C)[C@@H]21`, the IC100 was 20 µM.

`C=C1C(=O)C[C@H]2C(=C)C(=O)O[C@@H]2/C=C(/COC(=O)C(C)C)CC[C@H]1OC`: the IC100 stood at 25 µM.

In turn, `C=C(C)C(=O)O[C@@H]1C[C@]2(C)CC[C@@](O)(O2)[C@@H](C)C[C@H]2OC(=O)C(=C)[C@H]12` yielded an IC100 of 200 µM.

Regarding `C=C1C(=O)O[C@H]2C/C(CO)=C\CC/C(COC(=O)C3(C)CO3)=C\C[C@H]12` (stereo partly specified), the IC100 stood at 50 µM.

Take `C=C(CO)C(=O)OC/C1=C/C[C@@H]2C(=C)C(=O)O[C@H]2C/C(CO)=C\CC1`: the IC100 was found to be 20 µM.

`C=C1C(=O)O[C@H]2C[C@]3(C)O[C@@H]3C[C@@H](OC(C)=O)C3=C[C@@H](OC3=O)[C@H]12` yielded an IC100 of 10 µM.

`C=C1C(=O)O[C@@H]2/C=C(/C)C3=CC(=O)[C@@](C)(C[C@@H](OC(=O)/C(C)=C/C)[C@@H]12)O3` showed an IC100 of 5 µM.

Turning to `C=C(C)C(=O)O[C@@H]1C[C@]2(C)CC[C@@](OC)(O2)/C(C)=C\[C@H]2OC(=O)C(=C)[C@@H]21`, the IC100 turned out to be 200 µM.

`C=C1C(=O)O[C@H]2C[C@H](C)C3=C(C[C@H]12)[C@@H](C)CC3=O` had an IC100 of 20 µM.

In turn, `C=C1C(=O)O[C@H]2C3=C(C(=O)C[C@@H]3C)[C@@H](C)CC[C@@H]12` yielded an IC100 of 20 µM.

Compound `C=C1C(=O)O[C@@H]2C[C@H](C)C3=CC(=O)[C@H](C)[C@@H]3C[C@H]12` registered an IC100 of 50 µM.

Consider `C=C1C(=O)O[C@@H]2/C=C(/COC(=O)CC(C)C)CC/C=C(/CO)C(=O)C[C@@H]12` (stereo in doubt; 5), for which the IC100 was found to be 12.5 µM.

Consider `C=C1C(=O)O[C@H]2[C@H]1[C@@H](OC(=O)/C(C)=C/C)C/C(C)=C\[C@@]1(OC)C=C(C)[C@@H]2O1`, for which the IC100 stood at 10 µM.

Regarding `C=C(C)C(=O)O[C@@H]1C=C(C=O)CCCC(=C)[C@H](O)[C@H]2OC(=O)C(=C)[C@@H]21`, the IC100 amounted to 10 µM.

Regarding `C=C(C)C(=O)O[C@H]1C/C(C)=C\[C@@]2(OC)C=C(C)[C@H](O2)[C@H]2OC(=O)C(=C)[C@@H]21`, the IC100 stood at 10 µM.

Compound `C=C(C)C(=O)OC/C1=C/C[C@@H]2C(=C)C(=O)O[C@H]2C/C(CO)=C\CC1` yielded an IC100 of 50 µM.

Turning to `C=C(C)C(=O)O[C@@H]1C[C@@]2(C)OC(=CC2=O)/C(C)=C\[C@H]2OC(=O)C(=C)[C@@H]21`, the IC100 was 10 µM.

The next test deals with T1, Nuclear factor NF-kappa-B complex (Homo sapiens). Described as §1. More on the design: unit not given here. Type of test: protein-complex assay. In short, it runs like this: as §2
Turning to `C=C1C(=O)O[C@@H]2[C@H]3C(CO)=CC(=O)C3=C(C)CC[C@@H]12`, the pIC100 was -1.69.

As to `C=C1C(=O)C[C@H]2C(=C)C(=O)O[C@@H]2/C=C(/COC(=O)CC(C)C)CC[C@H]1OC`, the pIC100 is -1.09.

For the compound `C=C1C(=O)O[C@@H]2/C=C(/C)[C@H](OC(C)=O)C/C=C(/C)CC[C@@H]12`, the pIC100 was -1.69.

Compound `C=C1C(=O)O[C@H]2/C=C(\C)[C@@H](O)CC/C(C)=C/C[C@H]12` gave a pIC100 of -2.

Turning to `C=C1C(=O)O[C@H]2C/C(CO)=C\CC/C(COC(=O)C(C)C(C)O)=C\C[C@H]12` (stereo partly specified), the pIC100 was -1.69.

The compound `C=C1C(=O)O[C@@H]2[C@H]3C(C)=CC[C@H]3[C@](C)(O)C[C@H](OC(C)=O)[C@@H]12` came in with a pIC100 of -1.3.

On to `C=C(C)C(=O)O[C@@H]1C[C@@](C)(O)[C@@H]2C(=O)C=C(C)[C@@H]2[C@H]2OC(=O)C(=C)[C@@H]21`, for which the pIC100 is -1.3.

Compound `C=C1C(=O)C[C@H]2C(=C)C(=O)O[C@@H]2/C=C(/COC(=O)C(C)C)CC[C@H]1OC` had a pIC100 of -1.39.

For the compound `C=C(C)C(=O)O[C@@H]1C[C@]2(C)CC[C@@](O)(O2)[C@@H](C)C[C@H]2OC(=O)C(=C)[C@H]12`, the pIC100 was -2.3.

`C=C1C(=O)O[C@H]2C/C(CO)=C\CC/C(COC(=O)C3(C)CO3)=C\C[C@H]12` (stereo partly specified) registered a pIC100 of -1.69.

With `C=C(CO)C(=O)OC/C1=C/C[C@@H]2C(=C)C(=O)O[C@H]2C/C(CO)=C\CC1`, the pIC100 was -1.3.

`C=C1C(=O)O[C@H]2C[C@]3(C)O[C@@H]3C[C@@H](OC(C)=O)C3=C[C@@H](OC3=O)[C@H]12`: the pIC100 was -1.

As for `C=C1C(=O)O[C@@H]2/C=C(/C)C3=CC(=O)[C@@](C)(C[C@@H](OC(=O)/C(C)=C/C)[C@@H]12)O3`, the pIC100 was -0.69.

In turn, `C=C(C)C(=O)O[C@@H]1C[C@]2(C)CC[C@@](OC)(O2)/C(C)=C\[C@H]2OC(=O)C(=C)[C@@H]21` gave a pIC100 of -2.3.

For the compound `C=C1C(=O)O[C@H]2C[C@H](C)C3=C(C[C@H]12)[C@@H](C)CC3=O`, the pIC100 was -1.3.

With `C=C1C(=O)O[C@H]2C3=C(C(=O)C[C@@H]3C)[C@@H](C)CC[C@@H]12`, the pIC100 was -1.3.

`C=C1C(=O)O[C@@H]2C[C@H](C)C3=CC(=O)[C@H](C)[C@@H]3C[C@H]12` had a pIC100 of -1.69.

Consider `C=C1C(=O)O[C@@H]2/C=C(/COC(=O)CC(C)C)CC/C=C(/CO)C(=O)C[C@@H]12` (stereo in doubt; 5), for which the pIC100 was -1.09.

As for `C=C1C(=O)O[C@H]2[C@H]1[C@@H](OC(=O)/C(C)=C/C)C/C(C)=C\[C@@]1(OC)C=C(C)[C@@H]2O1`, the pIC100 is -1.

Consider `C=C(C)C(=O)O[C@@H]1C=C(C=O)CCCC(=C)[C@H](O)[C@H]2OC(=O)C(=C)[C@@H]21`, for which the pIC100 was -1.

`C=C(C)C(=O)O[C@H]1C/C(C)=C\[C@@]2(OC)C=C(C)[C@H](O2)[C@H]2OC(=O)C(=C)[C@@H]21` displayed a pIC100 of -1.

In turn, `C=C(C)C(=O)OC/C1=C/C[C@@H]2C(=C)C(=O)O[C@H]2C/C(CO)=C\CC1` came in with a pIC100 of -1.3.

`C=C(C)C(=O)O[C@@H]1C[C@@]2(C)OC(=CC2=O)/C(C)=C\[C@H]2OC(=O)C(=C)[C@@H]21` gave a pIC100 of -1.
